According to ChEMBL document CHEMBL4257579, “Analogs of penfluridol as chemotherapeutic agents with reduced central nervous system activity” (Bioorg Med Chem Lett, 2018):

What was measured:
[1] = molecular target: 5-hydroxytryptamine receptor 5A (Homo sapiens, UniProt P47898); assay: Displacement of [3H]LSD from human 5-HT5A receptor expressed in Flp-In CHO cells by radioligand binding assay; format: cell-based
MDA-MB-231 [2] = assay: Cytotoxicity against human MDA-MB-231 cells assessed as reduction in cell viability after 48 hrs by MTT assay; format: functional, cell-based; conditions: MDA-MB-231, 48 h
Outline: (§1)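 Cells exposed to compounds; viability read at 24, 48 and 72 h. Every experiment run in triplicate.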

MDA-MB-231 [3] = assay: Cytotoxicity against human MDA-MB-231 cells assessed as reduction in cell viability after 72 hrs by MTT assay; format: functional, cell-based; conditions: MDA-MB-231, 72 h; outline: as §1
[4] = tested on: Lewis lung carcinoma cell line; assay: Cytotoxicity against mouse LLC cells harboring […] assessed as reduction in cell viability after 24 hrs by MTT assay; format: functional, cell-based; outline: as §1
NIH3T3 [5] = assay: Cytotoxicity against mouse NIH/3T3 cells assessed as reduction in cell viability after 48 hrs by MTT assay; format: cell-based; conditions: NIH3T3, 48 h; outline: as §1
NIH3T3 [6] = assay: Cytotoxicity against mouse NIH/3T3 cells assessed as reduction in cell viability after 72 hrs by MTT assay; format: cell-based; conditions: NIH3T3, 72 h; outline: as §1
[7] = molecular target: T1, 5-hydroxytryptamine receptor 1D (Homo sapiens, UniProt P28221); assay: Displacement of [3H]5-CT from human 5-HT1D receptor expressed in HEK293T cells by radioligand binding assay; format: cell-based
T1 sequence (P28221 whole entry): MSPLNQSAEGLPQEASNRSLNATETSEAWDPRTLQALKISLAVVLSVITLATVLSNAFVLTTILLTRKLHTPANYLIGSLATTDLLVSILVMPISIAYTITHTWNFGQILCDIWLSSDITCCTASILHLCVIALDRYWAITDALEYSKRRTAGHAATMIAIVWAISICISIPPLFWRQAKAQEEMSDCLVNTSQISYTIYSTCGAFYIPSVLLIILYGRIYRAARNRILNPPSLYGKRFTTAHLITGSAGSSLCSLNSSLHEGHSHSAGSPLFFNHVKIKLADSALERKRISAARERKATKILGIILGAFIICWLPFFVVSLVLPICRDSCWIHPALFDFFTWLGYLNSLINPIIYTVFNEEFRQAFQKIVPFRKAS

[8] = molecular target: 5-hydroxytryptamine receptor 6 (Homo sapiens, UniProt P50406); assay: Displacement of [3H]LSD from human 5-HT6 receptor expressed in HEK cells by radioligand binding assay; format: cell-based
[9] = molecular target: 5-hydroxytryptamine receptor 7 (Homo sapiens, UniProt P34969); assay: Displacement of [3H]LSD from human 5-HT7A receptor expressed in HEK cells by radioligand binding assay; format: cell-based
5-hydroxytryptamine receptor 7, sequence (P34969 whole entry): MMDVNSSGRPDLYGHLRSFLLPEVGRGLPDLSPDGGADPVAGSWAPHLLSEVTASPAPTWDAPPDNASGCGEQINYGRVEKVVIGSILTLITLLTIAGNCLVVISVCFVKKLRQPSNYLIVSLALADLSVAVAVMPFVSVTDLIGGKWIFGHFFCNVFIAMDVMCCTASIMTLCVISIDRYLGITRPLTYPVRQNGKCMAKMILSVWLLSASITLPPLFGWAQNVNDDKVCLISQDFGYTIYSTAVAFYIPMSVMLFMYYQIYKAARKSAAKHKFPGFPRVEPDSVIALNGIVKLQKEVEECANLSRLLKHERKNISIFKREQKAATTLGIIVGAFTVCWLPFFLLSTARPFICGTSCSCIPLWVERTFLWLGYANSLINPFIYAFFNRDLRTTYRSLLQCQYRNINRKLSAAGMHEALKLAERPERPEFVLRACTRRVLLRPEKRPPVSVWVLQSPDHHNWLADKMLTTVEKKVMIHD

D(1B) dopamine receptor = D(1B) dopamine receptor (Homo sapiens, UniProt P21918); assay: Displacement of [3H]SCH23390 from human dopamine D5 receptor expressed in HEK293T cells by radioligand binding assay relative to control; format: cell-based; set-up: concentration or dose not given beside the values; conditions: concentration not given here
D(1B) dopamine receptor, sequence (P21918 whole entry): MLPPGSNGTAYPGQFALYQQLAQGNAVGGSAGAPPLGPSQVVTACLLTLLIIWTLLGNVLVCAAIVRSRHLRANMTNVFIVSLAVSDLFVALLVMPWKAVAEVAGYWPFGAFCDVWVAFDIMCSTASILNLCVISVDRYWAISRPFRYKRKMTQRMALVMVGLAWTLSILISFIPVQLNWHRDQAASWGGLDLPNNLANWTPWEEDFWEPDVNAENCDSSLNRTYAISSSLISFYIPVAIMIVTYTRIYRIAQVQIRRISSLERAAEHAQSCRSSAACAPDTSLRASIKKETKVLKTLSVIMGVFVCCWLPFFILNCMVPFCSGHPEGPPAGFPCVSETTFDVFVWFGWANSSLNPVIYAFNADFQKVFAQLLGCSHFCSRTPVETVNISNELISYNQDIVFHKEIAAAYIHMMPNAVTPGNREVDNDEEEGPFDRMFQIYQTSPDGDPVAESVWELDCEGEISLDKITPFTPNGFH

[10] = molecular target: T2, Kappa-type opioid receptor (Homo sapiens, UniProt P41145); assay: Displacement of [3H]U69593 from KOR (unknown origin) expressed in HEK cells by radioligand binding assay relative to control; format: cell-based; set-up: concentration or dose not given beside the values; conditions: concentration not given here
T2 sequence (P41145 whole entry): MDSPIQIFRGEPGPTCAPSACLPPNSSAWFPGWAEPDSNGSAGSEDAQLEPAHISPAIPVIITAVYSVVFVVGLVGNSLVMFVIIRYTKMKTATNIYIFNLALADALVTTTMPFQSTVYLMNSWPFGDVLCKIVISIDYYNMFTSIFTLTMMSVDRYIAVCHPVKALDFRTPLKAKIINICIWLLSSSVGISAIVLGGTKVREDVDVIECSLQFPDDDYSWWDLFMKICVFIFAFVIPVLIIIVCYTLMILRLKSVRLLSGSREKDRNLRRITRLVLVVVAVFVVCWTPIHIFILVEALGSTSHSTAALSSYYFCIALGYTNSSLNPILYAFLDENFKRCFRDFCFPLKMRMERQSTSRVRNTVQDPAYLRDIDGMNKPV

D(2) dopamine receptor = D(2) dopamine receptor (Homo sapiens, UniProt P14416); assay: Displacement of [3H]N-methylspiperone from human dopamine D2 receptor expressed in stable fibroblast cells by radioligand binding assay relative to control; format: cell-based; set-up: concentration or dose not given beside the values; conditions: concentration not given here
D(2) dopamine receptor, sequence (P14416 whole entry): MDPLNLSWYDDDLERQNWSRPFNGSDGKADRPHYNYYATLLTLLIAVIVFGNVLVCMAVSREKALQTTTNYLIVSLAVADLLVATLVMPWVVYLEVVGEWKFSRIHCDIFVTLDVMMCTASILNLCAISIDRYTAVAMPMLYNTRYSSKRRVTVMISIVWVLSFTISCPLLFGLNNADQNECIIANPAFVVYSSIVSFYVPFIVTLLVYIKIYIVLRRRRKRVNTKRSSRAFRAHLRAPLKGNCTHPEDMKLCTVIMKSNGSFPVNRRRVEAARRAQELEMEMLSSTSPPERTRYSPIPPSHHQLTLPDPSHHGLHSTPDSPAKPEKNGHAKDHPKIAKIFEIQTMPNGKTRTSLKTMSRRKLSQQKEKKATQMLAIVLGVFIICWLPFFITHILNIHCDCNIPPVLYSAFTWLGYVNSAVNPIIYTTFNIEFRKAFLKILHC

[11] = molecular target: T3, D(4) dopamine receptor (Homo sapiens) (UniProt P21917); assay: Displacement of [3H]N-methylspiperone from human dopamine D4 receptor by radioligand binding assay relative to control; set-up: concentration or dose not given beside the values; conditions: concentration not given here
T3 sequence (whole entry): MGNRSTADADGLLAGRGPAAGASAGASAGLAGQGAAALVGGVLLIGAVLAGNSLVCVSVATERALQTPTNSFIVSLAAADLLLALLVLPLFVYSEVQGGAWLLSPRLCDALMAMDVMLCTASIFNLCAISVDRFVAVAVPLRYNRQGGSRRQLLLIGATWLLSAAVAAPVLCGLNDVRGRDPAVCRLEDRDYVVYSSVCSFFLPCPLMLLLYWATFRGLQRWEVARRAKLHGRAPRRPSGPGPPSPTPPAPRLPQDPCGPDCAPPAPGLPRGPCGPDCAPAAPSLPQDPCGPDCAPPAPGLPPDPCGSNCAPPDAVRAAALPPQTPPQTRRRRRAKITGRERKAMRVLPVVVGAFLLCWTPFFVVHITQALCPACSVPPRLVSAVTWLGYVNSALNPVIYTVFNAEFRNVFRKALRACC

D(1A) dopamine receptor = D(1A) dopamine receptor (Homo sapiens, UniProt P21728); assay: Displacement of [3H]SCH23390 from human dopamine D1 receptor expressed in HEK293T cells by radioligand binding assay relative to control; format: cell-based; set-up: concentration or dose not given beside the values; conditions: concentration not given here
D(1A) dopamine receptor, sequence (P21728 whole entry): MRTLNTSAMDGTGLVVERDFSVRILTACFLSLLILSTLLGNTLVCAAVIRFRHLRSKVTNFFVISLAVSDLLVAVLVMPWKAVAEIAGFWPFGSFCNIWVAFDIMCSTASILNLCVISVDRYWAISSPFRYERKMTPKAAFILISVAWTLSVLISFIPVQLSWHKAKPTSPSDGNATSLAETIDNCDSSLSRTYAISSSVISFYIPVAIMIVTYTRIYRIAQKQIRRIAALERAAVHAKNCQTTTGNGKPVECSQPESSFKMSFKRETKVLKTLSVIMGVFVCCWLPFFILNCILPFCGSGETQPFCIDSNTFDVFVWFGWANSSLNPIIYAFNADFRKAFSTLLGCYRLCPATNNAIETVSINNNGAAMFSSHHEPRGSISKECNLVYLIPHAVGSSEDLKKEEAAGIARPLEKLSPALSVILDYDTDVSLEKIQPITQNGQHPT

[12] = molecular target: T1, 5-hydroxytryptamine receptor 1D; assay: Displacement of [3H]5-CT from human 5-HT1D receptor expressed in HEK293T cells by radioligand binding assay relative to control; format: cell-based; set-up: concentration or dose not given beside the values; conditions: concentration not given here
[13] = molecular target: 5-hydroxytryptamine receptor 2B (Homo sapiens, UniProt P41595); assay: Displacement of [3H]LSD from human 5-HT2B receptor expressed in HEK cells by radioligand binding assay relative to control; format: cell-based; set-up: concentration or dose not given beside the values; conditions: concentration not given here
5-hydroxytryptamine receptor 2B, sequence (P41595 whole entry): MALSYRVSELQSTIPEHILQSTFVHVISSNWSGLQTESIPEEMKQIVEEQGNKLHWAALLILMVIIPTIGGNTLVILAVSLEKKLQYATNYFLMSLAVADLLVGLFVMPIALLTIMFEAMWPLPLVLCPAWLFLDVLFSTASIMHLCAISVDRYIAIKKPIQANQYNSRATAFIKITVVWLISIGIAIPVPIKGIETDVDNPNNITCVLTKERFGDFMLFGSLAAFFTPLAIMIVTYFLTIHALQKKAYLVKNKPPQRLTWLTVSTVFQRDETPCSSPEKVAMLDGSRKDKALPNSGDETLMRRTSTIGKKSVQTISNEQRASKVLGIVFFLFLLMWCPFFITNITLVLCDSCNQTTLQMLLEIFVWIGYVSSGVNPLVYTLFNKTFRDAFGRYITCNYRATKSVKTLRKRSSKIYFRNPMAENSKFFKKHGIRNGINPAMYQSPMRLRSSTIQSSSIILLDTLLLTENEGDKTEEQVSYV

[14] = molecular target: T4, 5-hydroxytryptamine receptor 1A (Homo sapiens) (UniProt P08908); assay: Displacement of [3H]-Way100635 from human 5HT1A receptor expressed in stable CHO cell membranes by radioligand binding assay relative to control; set-up: concentration or dose not given beside the values; conditions: concentration not given here
T4 sequence (whole entry): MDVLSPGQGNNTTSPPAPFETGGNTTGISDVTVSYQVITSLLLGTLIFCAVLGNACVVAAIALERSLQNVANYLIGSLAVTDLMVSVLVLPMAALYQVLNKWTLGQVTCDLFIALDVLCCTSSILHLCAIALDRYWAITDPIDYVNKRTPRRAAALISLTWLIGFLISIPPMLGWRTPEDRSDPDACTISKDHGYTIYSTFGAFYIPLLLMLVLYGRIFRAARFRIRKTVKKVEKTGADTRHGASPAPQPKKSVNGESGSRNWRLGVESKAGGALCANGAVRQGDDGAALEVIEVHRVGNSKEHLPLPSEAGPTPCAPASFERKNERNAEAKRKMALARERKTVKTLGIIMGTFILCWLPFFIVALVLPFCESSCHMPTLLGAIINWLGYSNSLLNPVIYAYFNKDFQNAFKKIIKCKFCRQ

[15] = molecular target: Sodium-dependent serotonin transporter (Homo sapiens, UniProt P31645); assay: Displacement of [3H]Citalopram from human SERT expressed in HEK cells by radioligand binding assay; format: cell-based
Sodium-dependent serotonin transporter, sequence (P31645 whole entry): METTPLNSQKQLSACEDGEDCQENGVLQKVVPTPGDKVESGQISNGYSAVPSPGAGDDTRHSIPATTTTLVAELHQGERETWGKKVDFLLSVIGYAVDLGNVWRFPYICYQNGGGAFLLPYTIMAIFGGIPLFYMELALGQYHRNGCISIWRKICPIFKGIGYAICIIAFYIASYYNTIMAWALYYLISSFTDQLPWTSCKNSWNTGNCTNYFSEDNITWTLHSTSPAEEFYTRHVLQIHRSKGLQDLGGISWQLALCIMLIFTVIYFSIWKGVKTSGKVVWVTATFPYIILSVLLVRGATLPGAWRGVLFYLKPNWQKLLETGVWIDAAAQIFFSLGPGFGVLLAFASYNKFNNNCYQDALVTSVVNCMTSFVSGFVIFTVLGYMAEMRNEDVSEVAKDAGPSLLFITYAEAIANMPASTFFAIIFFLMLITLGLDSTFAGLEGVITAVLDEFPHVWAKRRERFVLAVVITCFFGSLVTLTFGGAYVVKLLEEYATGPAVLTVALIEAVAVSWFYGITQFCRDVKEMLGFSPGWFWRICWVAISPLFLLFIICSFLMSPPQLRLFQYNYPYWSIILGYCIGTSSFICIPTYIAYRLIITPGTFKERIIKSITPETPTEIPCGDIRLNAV

[16] = molecular target: T2, Kappa-type opioid receptor; assay: Displacement of [3H]U69593 from KOR (unknown origin) expressed in HEK cells by radioligand binding assay; format: cell-based
D(4) dopamine receptor = molecular target: T5, D(4) dopamine receptor (Homo sapiens, UniProt P21917); assay: Displacement of [3H]N-methylspiperone from human dopamine D4 receptor by radioligand binding assay
T5 sequence (P21917 whole entry): T3 sequence (whole entry)

D(3) dopamine receptor = D(3) dopamine receptor (Homo sapiens, UniProt P35462); assay: Displacement of [3H]N-methylspiperone from human dopamine D3 receptor expressed in HEK293T cells by radioligand binding assay; format: cell-based
D(3) dopamine receptor, sequence (P35462 whole entry): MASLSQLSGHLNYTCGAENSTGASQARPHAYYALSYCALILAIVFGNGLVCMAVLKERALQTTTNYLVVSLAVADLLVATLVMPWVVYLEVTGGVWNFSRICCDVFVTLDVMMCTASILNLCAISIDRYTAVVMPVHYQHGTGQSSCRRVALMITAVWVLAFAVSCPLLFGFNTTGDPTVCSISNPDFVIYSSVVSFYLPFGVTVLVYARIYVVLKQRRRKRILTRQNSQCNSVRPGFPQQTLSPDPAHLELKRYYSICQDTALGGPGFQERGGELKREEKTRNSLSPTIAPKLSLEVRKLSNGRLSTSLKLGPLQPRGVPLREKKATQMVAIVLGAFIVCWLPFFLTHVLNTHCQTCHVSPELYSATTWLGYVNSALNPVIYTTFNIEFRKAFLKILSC

Histamine H1 receptor [17] = molecular target: T6, Histamine H1 receptor (Homo sapiens, UniProt P35367); assay: Displacement of [3H]Pyrilamine from human H1 receptor expressed in HEK cells by radioligand binding assay; format: cell-based
T6 sequence (P35367 whole entry): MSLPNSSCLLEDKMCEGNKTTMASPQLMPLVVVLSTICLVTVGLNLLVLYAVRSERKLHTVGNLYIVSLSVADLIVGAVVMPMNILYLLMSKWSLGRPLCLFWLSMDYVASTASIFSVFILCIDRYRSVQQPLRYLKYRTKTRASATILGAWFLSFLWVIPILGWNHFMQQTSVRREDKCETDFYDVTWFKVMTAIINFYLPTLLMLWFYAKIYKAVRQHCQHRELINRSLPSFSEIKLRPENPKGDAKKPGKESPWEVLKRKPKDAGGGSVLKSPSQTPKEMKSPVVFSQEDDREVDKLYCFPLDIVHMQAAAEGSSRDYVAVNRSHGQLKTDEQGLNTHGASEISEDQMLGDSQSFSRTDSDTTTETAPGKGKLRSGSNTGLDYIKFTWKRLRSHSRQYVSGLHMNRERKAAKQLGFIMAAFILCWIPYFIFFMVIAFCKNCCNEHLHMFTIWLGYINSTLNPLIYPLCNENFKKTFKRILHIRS

Histamine H1 receptor [18] = molecular target: T6, Histamine H1 receptor; assay: Displacement of [3H]Pyrilamine from human H1 receptor expressed in HEK cells by radioligand binding assay relative to control; format: cell-based; set-up: concentration or dose not given beside the values; conditions: concentration not given here
[19] = Drug distribution in C57BL/6J mouse adipose tissue at 5 mg/kg, ip treated daily for 7 consecutive days measured after 24 hrs post last dose by LC/MS/MS analysis; format: ADME, organism-based; conditions: in vivo
Outline: (§2)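 Female C57BL6 mice dosed 5 mg/kg i.p. once daily for seven consecutive days; sacrificed 24 h after last injection, organs stored at −80 °C. Plasma, brain, lungs and adipose tissue analysed by LC-MS/MS for drug concentration (nM); n = 5.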

[20] = Drug distribution in C57BL/6J mouse lung at 5 mg/kg, ip treated daily for 7 consecutive days measured after 24 hrs post last dose by LC/MS/MS analysis; format: ADME, organism-based; conditions: in vivo; outline: as §2

5-hydroxytryptamine receptor 5A, sequence (P47898 whole entry): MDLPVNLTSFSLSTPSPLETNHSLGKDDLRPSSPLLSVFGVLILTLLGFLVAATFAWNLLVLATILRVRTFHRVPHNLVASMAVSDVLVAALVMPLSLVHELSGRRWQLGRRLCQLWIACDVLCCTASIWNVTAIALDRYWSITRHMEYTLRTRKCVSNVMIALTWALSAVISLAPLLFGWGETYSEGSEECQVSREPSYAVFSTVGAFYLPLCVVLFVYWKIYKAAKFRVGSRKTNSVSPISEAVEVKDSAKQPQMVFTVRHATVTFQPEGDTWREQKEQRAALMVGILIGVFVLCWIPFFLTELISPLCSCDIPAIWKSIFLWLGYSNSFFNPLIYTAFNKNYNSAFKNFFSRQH

Row | SMILES | IC50 (MDA-MB-231 [2]) [µM] | IC50 (MDA-MB-231 [3]) [µM] | IC50 [4] [µM] | IC50 (NIH3T3 [5]) [µM] | IC50 (NIH3T3 [6]) [µM] | Ki ([7]; read-out: Ki) [µM] | Ki [8] [µM] | Ki [9] [µM] | inhibition (D(1B) dopamine receptor) [%] | inhibition [10] [%] | inhibition (D(2) dopamine receptor) [%] | inhibition [11] [%] | inhibition (D(1A) dopamine receptor) [%] | inhibition [12] [%] | inhibition [13] [%] | inhibition [14] [%] | Ki [15] [µM] | Ki [16] [µM] | Ki (D(4) dopamine receptor) [µM] | Ki (D(3) dopamine receptor) [µM] | also measured
1 | OC1(c2ccc(Cl)c(C(F)(F)F)c2)CCN(CCCC(c2ccccc2)c2ccccc2)CC1 | 8.7 | 8.4 | 11.4 | 12 | 9.8 | 0.628 | 1.69 | 0.326 | 89.4 | 98 | 100 | 98.9 | 97.2 | 83.3 | 92.5 | 97.2 | 1.18 | 1.33 | 0.058 | 0.062 | Ki ([1]; cho): Not Active
2 | OC1(c2ccc(Cl)c(C(F)(F)F)c2)CCN(CCCCN(c2ccc(F)cc2)c2ccc(F)cc2)CC1 | 11.5 | 9.2 | 10.8 | 11.6 | 6.4 | 1.07 | 1.67 | 0.812 | 84.6 | 70.3 | 65.8 | 86.1 | 77.9 | 70.6 | 82.4 | 82.2 | 10 | 10 | 10 | 0.782 | Ki ([1]; read-out: Ki): 4.15 µM; Ki (Histamine H1 receptor [17]): Not Active
3 | OC1(c2ccc(Cl)c(C(F)(F)F)c2)CCN(CCCC=C(c2ccc(F)cc2)c2ccc(F)cc2)CC1 | 14.9 | 9.6 | 15.6 | 14.8 | 7.1 |  |  | 10 |  | 80.9 | 87.3 | 87.8 |  |  | 91.8 | 71.2 |  | 1.02 | 1.64 | 0.552 | Ki [7]: Not Active; Ki (Histamine H1 receptor [17]; read-out: Ki): 0.718 µM; inhibition (Histamine H1 receptor [18]): 64.6%
4 | OC1(c2ccc(Cl)c(C(F)(F)F)c2)CCN(CCCN(c2ccc(F)cc2)c2ccc(F)cc2)CC1 | 5 | 3.5 | 7 | 5.6 | 4 | 0.752 | 1.68 | 1.57 | 100 | 69.8 | 66.4 | 76.5 | 96.8 | 80.7 | 95.5 | 94.2 | 0.903 | 0.667 | 0.025 | 0.474 | Ki (Histamine H1 receptor [17]; read-out: Ki): 0.814 µM; inhibition (Histamine H1 receptor [18]): 88.5%
5 | OC1(c2ccc(Cl)c(C(F)(F)F)c2)CCN(CCCCCc2ccc(F)cc2)CC1 | 11.9 | 9.8 | 26.9 | 11.8 | 9.8 | 4.43 |  | 1.12 |  | 78.3 | 81.8 | 89.2 |  | 50 |  | 77.2 |  | 1.7 | 0.132 |  | Ki (Histamine H1 receptor [17]; read-out: Ki): 0.718 µM; inhibition (Histamine H1 receptor [18]): 69.2%
6 | OC1(c2ccc(Cl)c(C(F)(F)F)c2)CCN(CCCC(c2ccc(F)cc2)c2ccc(F)cc2)CC1 [PENFLURIDOL] | 5 | 5.1 | 6 | 6.09 | 6.01 | 3.56 |  | 0.28 | 82.9 | 94.6 | 71.5 | 77.6 | 96.5 | 91.3 | 97.3 | 100 |  |  |  | 0.136 | inhibition (Histamine H1 receptor [18]): 84%; Drug uptake [19]: Active; Drug uptake [20]: Active
7 | COc1ccc(N(CCCCN2CCC(O)(c3ccc(Cl)c(C(F)(F)F)c3)CC2)c2ccc(OC)cc2)cc1 | 7.1 | 5.4 to 7.1 | 6.3 | 11 | 11.2 | 10 | 1.4 | 0.949 | 83.5 | 65.8 | 60 | 73 | 56.6 | 78.8 | 77.5 | 57.3 | 1.31 | 10 | 0.459 | 0.437 | Ki ([1]; read-out: Ki): 4.97 µM; Ki (Histamine H1 receptor [17]; read-out: Ki): 7.03 µM; inhibition (Histamine H1 receptor [18]): 71.9%; Drug uptake [19]: Active; Drug uptake [20]: Active
8 | OC1(c2ccc(Cl)c(C(F)(F)F)c2)CCN(CCCCC(c2ccc(F)cc2)c2ccc(F)cc2)CC1 | 5.7 | 4.8 | 5.6 | 5.3 | 4.1 | 0.844 | 1.67 | 0.969 | 88.2 | 96 | 99.2 | 96.9 | 92.6 | 79.3 | 93.3 | 85 | 0.428 | 2.67 | 0.385 | 0.209 | Ki ([1]; read-out: Ki): 0.894 µM; Drug uptake [19]: Active; Drug uptake [20]: Active
